Legend:
Staphylococcus aureus [1] = test: Antibacterial activity against methicillin-resistant Staphylococcus aureus isolates from skin or soft tissue infection outpatients; type: functional
Method in brief: (§1)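 Isolates came from S. aureus-positive wound cultures. Clinicians took these at their discretion when resistant infection was suspected, in clinic patients with signs or symptoms of skin or soft tissue infection. Only cases with recorded antibiotic sensitivities were included. Nasal carriage cultures and outside-hospital cases lacking culture data were excluded. Yearly susceptibility trends used the Mantel score test, two-sided.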

Staphylococcus aureus [2] = test: Antibacterial activity against methicillin-susceptible Staphylococcus aureus isolates from skin or soft tissue infection outpatients; type: functional; method in brief: as §1

| Compound | Activity (Staphylococcus aureus [1]) | Activity (Staphylococcus aureus [2]) |
| --- | --- | --- |
| CCC[C@@H]1C[C@@H](C(=O)NC(C(C)Cl)[C@H]2O[C@H](SC)[C@H](O)[C@@H](O)[C@H]2O)N(C)C1 (single isomer, unassigned) [CLINDAMYCIN] | 48.2% | 7% |
| CN[C@H](CC(C)C)C(=O)N[C@H]1C(=O)N[C@@H](CC(N)=O)C(=O)N[C@H]2C(=O)N[C@H]3C(=O)N[C@H](C(=O)N[C@H](C(=O)O)c4cc(O)cc(O)c4-c4cc3ccc4O)[C@H](O)c3ccc(c(Cl)c3)Oc3cc2cc(c3O[C@@H]2O[C@H](CO)[C@@H](O)[C@H](O)[C@H]2O[C@H]2C[C@](C)(N)[C@H](O)[C@H](C)O2)Oc2ccc(cc2Cl)[C@H]1O [VANCOMYCIN] | 0% | 0% |
| Cc1nnc(SCC2=C(C(=O)O)N3C(=O)[C@@H](NC(=O)Cn4cnnn4)[C@H]3SC2)s1 [CEFAZOLIN] | 100% | 0% |
| O=C(O)c1cn(C2CC2)c2cc(N3CCNCC3)c(F)cc2c1=O [CIPROFLOXACIN] | 78.5% | 8.8% |
| C[C@H]1COc2c(N3CCN(C)CC3)c(F)cc3c(=O)c(C(=O)O)cn1c23.C[C@H]1COc2c(N3CCN(C)CC3)c(F)cc3c(=O)c(C(=O)O)cn1c23.O [LEVOFLOXACIN] | 33.3% | 0% |
| CC[C@H]1OC(=O)[C@H](C)[C@@H](O[C@H]2C[C@@](C)(OC)[C@@H](O)[C@H](C)O2)[C@H](C)[C@@H](O[C@@H]2O[C@H](C)C[C@H](N(C)C)[C@H]2O)[C@](C)(O)C[C@@H](C)C(=O)[C@H](C)[C@@H](O)[C@]1(C)O [ERYTHROMYCIN] | 93.8% | 57.9% |
| CN(C)[C@@H]1C(O)=C(C(N)=O)C(=O)[C@@]2(O)C(O)=C3C(=O)c4c(O)cccc4[C@@](C)(O)[C@H]3C[C@@H]12 [TETRACYCLINE] | 53.8% | 0% |
| CO[C@H]1/C=C/O[C@@]2(C)Oc3c(C)c(O)c4c(O)c(c(/C=N/N5CCN(C)CC5)c(O)c4c3C2=O)NC(=O)/C(C)=C\C=C\[C@H](C)[C@H](O)[C@@H](C)[C@@H](O)[C@@H](C)[C@H](OC(C)=O)[C@@H]1C [RIFAMPIN] |  | 0% |
| O=C(N[C@H](CO)[C@H](O)c1ccc([N+](=O)[O-])cc1)C(Cl)Cl [CHLORAMPHENICOL] |  | 0% |

From ChEMBL document CHEMBL1142184, “Treatment and outcomes of infections by methicillin-resistant Staphylococcus aureus at an ambulatory clinic” (2007)
